Assay results reported in ChEMBL document CHEMBL3351505, “Ultrasound-assisted synthesis of novel 1,2,3-triazoles coupled diaryl sulfone moieties by the CuAAC reaction, and biological evaluation of them as antioxidant and antimicrobial agents” (Eur J Med Chem, 2014).
≈ marks a conversion by molar mass, not a printed value. Calls of active or inactive are those of the source. The rule behind the calls is not given here.

Columns and labels:
Staphylococcus aureus [1] = assay: Antibacterial activity against Staphylococcus aureus ATCC 29213 using 100 uL of test compound after 24 hrs by agar well diffusion method; assay type: functional
Method in brief: (§1)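 Agar well diffusion. Nutrient agar was spread with bacterial suspension at 1×10⁸ CFU/mL, and 10 mm wells were cut. Wells were loaded with compound solution made at 200 mg per 1 mL DMSO. Plates were incubated 24 h at 37 °C and inhibition zones were measured. DMSO served as the negative control.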

Bacillus subtilis [2] = assay: Antibacterial activity against Bacillus subtilis ATCC 6633 using 100 uL of test compound after 24 hrs by agar well diffusion method; assay type: functional; method in brief: as §1
Priestia megaterium [3] = assay: Antibacterial activity against Bacillus megaterium ATCC 9885 using 100 uL of test compound after 24 hrs by agar well diffusion method; assay type: functional; method in brief: as §1
Micrococcus luteus [4] = assay: Antibacterial activity against Sarcina lutea using 100 uL of test compound after 24 hrs by agar well diffusion method; assay type: functional; method in brief: as §1
Klebsiella pneumoniae [5] = assay: Antibacterial activity against Klebsiella pneumoniae ATCC 13883 using 100 uL of test compound after 24 hrs by agar well diffusion method; assay type: functional; method in brief: as §1
Pseudomonas aeruginosa [6] = assay: Antibacterial activity against Pseudomonas aeruginosa ATCC 27953 using 100 uL of test compound after 24 hrs by agar well diffusion method; assay type: functional; method in brief: as §1
Escherichia coli [7] = assay: Antibacterial activity against Escherichia coli ATCC 25922 using 100 uL of test compound after 24 hrs by agar well diffusion method; assay type: functional; method in brief: as §1
Candida albicans [8] = assay: Antifungal activity against Candida albicans NRRL Y-477 using 100 uL of test compound after 48 hrs by agar well diffusion method; assay type: functional
Method in brief: (§2)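 Agar well diffusion. Sabouraud dextrose agar was spread with yeast or fungal suspension at 1×10⁶ CFU/mL, and 10 mm wells were cut. Wells were loaded with compound solution made at 200 mg per 1 mL DMSO. Plates were incubated 48 h at 28 °C and inhibition zones were measured. DMSO served as the negative control.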

Saccharomyces cerevisiae [9] = assay: Antifungal activity against Saccharomyces cerevisiae using 100 uL of test compound after 48 hrs by agar well diffusion method; assay type: functional; method in brief: as §2
Aspergillus niger [10] = assay: Antifungal activity against Aspergillus niger using 100 uL of test compound after 48 hrs by agar well diffusion method; assay type: functional; method in brief: as §2
Staphylococcus aureus [11] = assay: Antibacterial activity against Staphylococcus aureus ATCC 29213 after 24 hrs by two fold serial dilution method; assay type: functional
Bacillus subtilis [12] = assay: Antibacterial activity against Bacillus subtilis ATCC 6633 after 24 hrs by two fold serial dilution method; assay type: functional
Priestia megaterium [13] = assay: Antibacterial activity against Bacillus megaterium ATCC 9885 after 24 hrs by two fold serial dilution method; assay type: functional
Micrococcus luteus [14] = assay: Antibacterial activity against Sarcina lutea after 24 hrs by two fold serial dilution method; assay type: functional
Klebsiella pneumoniae [15] = assay: Antibacterial activity against Klebsiella pneumoniae ATCC 13883 after 24 hrs by two fold serial dilution method; assay type: functional
Pseudomonas aeruginosa [16] = assay: Antibacterial activity against Pseudomonas aeruginosa ATCC 27953 after 24 hrs by two fold serial dilution method; assay type: functional
Escherichia coli [17] = assay: Antibacterial activity against Escherichia coli ATCC 25922 after 24 hrs by two fold serial dilution method; assay type: functional
Candida albicans [18] = assay: Antifungal activity against Candida albicans NRRL Y-477 after 48 hrs by two fold serial dilution method; assay type: functional
Method in brief: (§3)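 Two-fold serial broth dilution in a suitable broth, run only on compounds giving inhibition zones of at least 16 mm. Final concentrations were […]. Each 5 mL received 0.1 mL inoculum and was incubated 48 h at 28 °C. MIC was the lowest concentration without growth.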

Saccharomyces cerevisiae [19] = assay: Antifungal activity against Saccharomyces cerevisiae after 48 hrs by two fold serial dilution method; assay type: functional; method in brief: as §3
Aspergillus niger [20] = assay: Antifungal activity against Aspergillus niger after 48 hrs by two fold serial dilution method; assay type: functional; method in brief: as §3
[21] = Antioxidant activity assessed as DPPH free radical scavenging activity by spectrophotometric assay; assay type: physicochemical
Method in brief: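 Sample solutions at several concentrations were added to 0.004% DPPH in methanol and incubated 60 min in the dark. Absorbance was read at 517 nm against a blank. Inhibition % = (A_blank − A_sample)/A_blank × 100, where the control contained all reagents except the test compound.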

Row | Structure (SMILES) | diameter of the inhibition zone (DIZ) (Staphylococcus aureus [1]) | diameter of the inhibition zone (DIZ) (Bacillus subtilis [2]) | diameter of the inhibition zone (DIZ) (Priestia megaterium [3]) | diameter of the inhibition zone (DIZ) (Micrococcus luteus [4]) [mm] | diameter of the inhibition zone (DIZ) (Klebsiella pneumoniae [5]) | diameter of the inhibition zone (DIZ) (Pseudomonas aeruginosa [6]) | diameter of the inhibition zone (DIZ) (Escherichia coli [7]) | diameter of the inhibition zone (DIZ) (Candida albicans [8]) [mm] | diameter of the inhibition zone (DIZ) (Saccharomyces cerevisiae [9]) | diameter of the inhibition zone (DIZ) (Aspergillus niger [10]) [mm] | MIC (Bacillus subtilis [12]) | MIC (Micrococcus luteus [14]) | MIC (Klebsiella pneumoniae [15]; ATCC 13883, 24 h) [µg/mL] | MIC (Pseudomonas aeruginosa [16]) | MIC (Escherichia coli [17]; ATCC 25922, 24 h) [µg/mL] | MIC (Saccharomyces cerevisiae [19]) | MIC (Aspergillus niger [20]) [µg/mL] | IC50 [21] [µg/mL] | MIC (Priestia megaterium [13]; ATCC 9885, 24 h) [µg/mL] | MIC (Candida albicans [18]) | further results
1 | O=S(=O)(c1ccccc1)c1ccc(C(Cc2cn(Cc3ccccc3)nn2)OCc2cn(Cc3ccccc3)nn2)cc1 (stereo unspecified) | 14 mm | 15 mm | 14 mm | 17 | 17 mm | 18 mm | 19 mm | 18 | 18 mm | 30 | inactive | 200 µg/mL (≈ 339 µM) | 200 (≈ 339 µM) | 200 µg/mL (≈ 339 µM) | 200 (≈ 339 µM) | 200 µg/mL (≈ 339 µM) | 50 (≈ 84.6 µM) | 500 (≈ 846 µM) |  |  | MIC (Staphylococcus aureus [11]): inactive; MIC (Priestia megaterium [13]): inactive; MIC (Candida albicans [18]; NRRL Y-477, 48 h): 200 µg/mL (≈ 339 µM)
2 | CC(O)(Cc1cn(CC(=O)c2ccc(F)cc2)nn1)c1ccc(S(=O)(=O)c2ccccc2)cc1 (stereo unspecified) | 17 mm | 19 mm | 17 mm | 21 | 19 mm | 22 mm | 19 mm | 15 | inactive | 32 |  | 200 µg/mL (≈ 417 µM) | 200 (≈ 417 µM) | 200 µg/mL (≈ 417 µM) | 200 (≈ 417 µM) | inactive | 50 (≈ 104 µM) | 425 (≈ 886 µM) | 200 (≈ 417 µM) | inactive | MIC (Staphylococcus aureus [11]; ATCC 29213, 24 h): 200 µg/mL (≈ 417 µM); MIC (Bacillus subtilis [12]; ATCC 6633, 24 h): 200 µg/mL (≈ 417 µM)
3 | O=C(Cn1cc(COC(Cc2cn(CC(=O)c3ccc(Br)cc3)nn2)c2ccc(S(=O)(=O)c3ccccc3)cc2)nn1)c1ccc(Br)cc1 (stereo unspecified) | 17 mm | 17 mm | 20 mm | 22 | inactive | inactive | 17 mm | 21 | 20 mm | 20 |  | 200 µg/mL (≈ 249 µM) |  | inactive | 200 (≈ 249 µM) | 200 µg/mL (≈ 249 µM) | 200 (≈ 249 µM) | 150 (≈ 186 µM) | 200 (≈ 249 µM) |  | MIC (Staphylococcus aureus [11]; ATCC 29213, 24 h): 200 µg/mL (≈ 249 µM); MIC (Bacillus subtilis [12]; ATCC 6633, 24 h): 200 µg/mL (≈ 249 µM); MIC (Klebsiella pneumoniae [15]): inactive; MIC (Candida albicans [18]; NRRL Y-477, 48 h): 200 µg/mL (≈ 249 µM)
4 | CC(O)(Cc1cn(CC(=O)c2ccc(S(=O)(=O)c3ccccc3)cc2)nn1)c1ccc(S(=O)(=O)c2ccccc2)cc1 (stereo unspecified) | inactive | inactive | 17 mm | 14 | 18 mm | 15 mm | 19 mm | 15 | 17 mm | 32 | inactive | inactive | 200 (≈ 332 µM) | inactive | 200 (≈ 332 µM) | 200 µg/mL (≈ 332 µM) | 50 (≈ 83.1 µM) | 20 (≈ 33.2 µM) | 200 (≈ 332 µM) | inactive | MIC (Staphylococcus aureus [11]): inactive
5 | CC(Cc1cn(CC(=O)c2ccccc2)nn1)(OCc1cn(CC(=O)c2ccccc2)nn1)c1ccc(S(=O)(=O)c2ccccc2)cc1 (stereo unspecified) | inactive | 16 mm | 17 mm | 17 | 23 mm | 19 mm | 21 mm | 15 | 16 mm | 28 | inactive | 200 µg/mL (≈ 303 µM) | 200 (≈ 303 µM) | 200 µg/mL (≈ 303 µM) | 200 (≈ 303 µM) | 200 µg/mL (≈ 303 µM) | 50 (≈ 75.7 µM) | 125 (≈ 189 µM) | 200 (≈ 303 µM) | inactive | MIC (Staphylococcus aureus [11]): inactive
6 | O=C(Cn1cc(COC(Cc2cn(CC(=O)c3ccc(S(=O)(=O)c4ccccc4)cc3)nn2)c2ccc(S(=O)(=O)c3ccccc3)cc2)nn1)c1ccc(S(=O)(=O)c2ccccc2)cc1 (stereo unspecified) | 17 mm | 14 mm | inactive | 19 | 13 mm | 14 mm | inactive | 14 | inactive | 20 | inactive | 200 µg/mL (≈ 216 µM) |  | inactive |  | inactive | 100 (≈ 108 µM) | 600 (≈ 647 µM) |  | inactive | MIC (Staphylococcus aureus [11]; ATCC 29213, 24 h): 200 µg/mL (≈ 216 µM); MIC (Priestia megaterium [13]): inactive; MIC (Klebsiella pneumoniae [15]): inactive; MIC (Escherichia coli [17]): inactive
